What is called IC50 is the midpoint of a concentration-inhibition curve. A high value points to a need for much substance. The term CC50 denotes the concentration at which the toxic effect on the cells reaches its halfway point.

Each structure is given as a SMILES string. Calls of active or inactive are those of the source. The calls are words filed in the database; no cut-off is given here.

The values below come from ChEMBL document CHEMBL1139885, “De novo parallel design, synthesis and evaluation of inhibitors against the reverse transcriptase of human immunodeficiency virus type-1 and drug-resistant variants” (J Med Chem, 2007).

The target of the first data set is Human immunodeficiency virus type 1 reverse transcriptase (Human immunodeficiency virus 1) (UniProt Q72547). As to the kind of experiment: Inhibition of reverse transcriptase binding to DNA assessed as formation of RT-DNA complex by gel mobility shift assay.
Details: not given
In a few lines: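 RT 1.5 pmol preincubated 10 min at 4 °C with compound at 250 and 625 µM final. Then 0.12 pmol 5'-32P-labeled 54-nt duplex DNA added, in 10 mM HEPES, 30 mM ammonium sulfate, 0.25 mM DTT, 0.1 mg/mL BSA, pH 8.0; 10 min 32 °C. Run on nondenaturing 6.5% polyacrylamide gel, TBE, 4 °C; autoradiography.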
Regarding `N#CCC(=O)Cc1cccc(I)c1`, the outcome was inactive.

Turning to `C[C@@H]1CC=C2[C@@H](CCC[C@@]2(C)CC[C@@]2(C)C3=CCCC(C)(C)[C@H]3CC[C@@H]2C)[C@]1(C)Cc1cc(OS(=O)(=O)O)ccc1OS(=O)(=O)O`, the result was Active.

`Cc1ccnc2c1NC(=O)c1cccnc1N2C1CC1`: the result was inactive.

As for `NC(=O)c1[nH]cnc1-c1ccc(Cl)c(Br)c1`, the result was inactive.

In the next data set the test system is Human immunodeficiency virus 1. The experiment in a line: Inhibition of DNA polymerase activity of reverse transcriptase pre-incubated with drug assessed as impairment of primer elongation by DNA polymerase primer-extension assay.
Details: not given
In a few lines: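 Primer extension: 5′-32P-labelled 15-mer primed on circular φX174am3 template (4 nM T/P). RT (1.6 nM) preincubated 30 min on ice, with inhibitor before T/P addition, or with T/P for 5 min before inhibitor. Buffer 6.6 mM Tris-HCl pH 8.0, 4 mM DTT, 6 mM MgCl2, 33 mM NaCl, BSA, 20 µM each dNTP. Run 30 min at 37 °C; products resolved on gel and viewed by autoradiography.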
Turning to `N#CCC(=O)Cc1cccc(I)c1`, the outcome was Active.

On to `Cc1ccnc2c1NC(=O)c1cccnc1N2C1CC1`, for which the outcome was Active.

The target in the next data set is T1, Human immunodeficiency virus type 1 reverse transcriptase (Human immunodeficiency virus 1, UniProt Q72547). The experiment in a line: Inhibition of DNA polymerase activity of HIV1 reverse transcriptase.
Details: not given
Take `NC(=O)c1sc(N)nc1-c1cccc(C(=O)c2ccccc2)c1`: the IC50 came to 44.1 µM.

`N#CCC(=O)c1cccc(Cl)c1` returned a half-inhibitory concentration (IC50) of 4.1 µM.

For the compound `NC(=O)CC(=O)c1cccc(-c2ccccc2)c1`, the IC50 was > 312 µM.

The compound `N#CCC(=O)Cc1cccc(I)c1` had an IC50 of 3.5 µM.

For the compound `NC(=O)c1[nH]cnc1-c1cccc(-c2ccccc2)c1`, the IC50 is > 312 µM.

Compound `NC(=O)c1scnc1-c1ccc(Cl)c(Br)c1` yielded an IC50 of 87.5 µM.

On to `NC(=O)c1scnc1-c1cccc(I)c1`, for which the IC50 is > 312 µM.

In the case of `NC(=O)c1[nH]cnc1-c1ccccc1`, the concentration for half-maximal inhibition (IC50) stood at 300 µM.

In turn, `CCOP(=O)(OCC)Oc1cccc(C(=O)CC#N)c1` showed a half-inhibitory concentration (IC50) of 64.3 µM.

For `NC(=O)c1sc(N)nc1-c1ccc(Cl)c(Br)c1`, the midpoint of inhibition, the IC50, lay at 118 µM.

Compound `N#CCC(=O)c1cccc(-c2ccccc2)c1` gave an IC50 of 33.4 µM.

As for `N#CCC(=O)c1ccc(Cl)c(Br)c1`, the IC50 was > 312 µM.

In turn, `NC(=O)c1sc(N)nc1-c1cccc(Cl)c1` displayed an IC50 of 54.4 µM.

In the case of `NC(=O)CC(=O)c1cccc(C(=O)c2ccccc2)c1`, the 50% inhibitory concentration (IC50) is > 312 µM.

`N#CCC(=O)c1cccc(C(=O)c2ccccc2)c1` returned an IC50 of 9.8 µM.

Consider `NC(=O)c1[nH]cnc1-c1cccc(Cl)c1`, for which the 50% inhibitory concentration (IC50) came out at 79.8 µM.

In turn, `NC(=O)c1sc(N)nc1-c1ccccc1` had an IC50 of 80.7 µM.

`NC(=O)c1scnc1-c1cccc(C(=O)c2ccccc2)c1`: the half-maximal inhibitory concentration (IC50) came out at 16.3 µM.

`NC(=O)c1scnc1-c1ccccc1`: the IC50 worked out at 283 µM.

For the compound `NC(=O)CC(=O)c1cccc(Cl)c1`, the IC50 is > 312 µM.

As for `NC(=O)c1scnc1-c1cccc(-c2ccccc2)c1`, the half-inhibitory concentration (IC50) is > 312 µM.

As to `NC(=O)c1[nH]cnc1-c1ccc(Cl)c(Br)c1`, 9.9 µM corresponded to half-maximal inhibition (IC50).

In turn, `NC(=O)c1sc(N)nc1-c1cccc(I)c1` returned a 50% inhibitory concentration (IC50) of 125 µM.

With `N#CCC(=O)c1cccc(I)c1`, the IC50 is > 312 µM.

On to `NC(=O)c1[nH]cnc1-c1cccc(C(=O)c2ccccc2)c1`, for which the IC50 was > 312 µM.

`NC(=O)CC(=O)c1cccc(I)c1` came in with an IC50 of 29.6 µM.

Compound `NC(=O)c1sc(N)nc1-c1cccc(-c2ccccc2)c1` showed an IC50 of 59.2 µM.

Target in the next data set: not listed separately
The experiment in a line: Inhibition of RNase H activity of HIV1 reverse transcriptase.
Details: not given
More on the design: species or system Human immunodeficiency virus 1. In short, it runs like this: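 FRET assay: RT (6 nM) with fluorescein-RNA/DNA-dabcyl hybrid substrate, 1 mM DTT, ± inhibitor; fluorescence read after 30 min at 37 °C. Triplicates; IC50 interpolated from dose-response curves.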
In the case of `NC(=O)c1sc(N)nc1-c1cccc(C(=O)c2ccccc2)c1`, the IC50 is > 312 µM.

Consider `N#CCC(=O)c1cccc(Cl)c1`, for which half-maximal inhibition (IC50) required 28 µM.

`N#CCC(=O)Cc1cccc(I)c1` returned a concentration for half-maximal inhibition (IC50) of 20 µM.

As to `CCOP(=O)(OCC)Oc1cccc(C(=O)CC#N)c1`, the IC50 amounted to 112 µM. Against the preceding compound, the IC50 is about 5.6-fold higher.

For the compound `N#CCC(=O)c1cccc(-c2ccccc2)c1`, the IC50 came out at 84 µM.

In the case of `NC(=O)c1sc(N)nc1-c1cccc(Cl)c1`, the half-inhibitory concentration (IC50) is > 312 µM.

Regarding `N#CCC(=O)c1cccc(C(=O)c2ccccc2)c1`, the IC50 worked out at 98 µM.

Take `NC(=O)c1[nH]cnc1-c1cccc(Cl)c1`: the IC50 was > 312 µM.

On to `NC(=O)c1sc(N)nc1-c1ccccc1`, for which the IC50 was > 312 µM.

`NC(=O)c1scnc1-c1cccc(C(=O)c2ccccc2)c1` had an IC50 of 77 µM.

`NC(=O)c1[nH]cnc1-c1ccc(Cl)c(Br)c1`: it took 41 µM to reach half-maximal inhibition (IC50).

For `NC(=O)CC(=O)c1cccc(I)c1`, the half-inhibitory concentration (IC50) is > 312 µM.

With `NC(=O)c1sc(N)nc1-c1cccc(-c2ccccc2)c1`, the midpoint of inhibition, the IC50, lay at 249 µM.

System in the next data set: not listed separately
As to the kind of experiment: Cytotoxicity against Jurkat cells by XTT assay. The settings on record: human. Type of data set: cell-based. In short, it runs like this:
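Jurkat cells; XTT read-out, absorbance 450 nm with 620 nm reference. CC50 = concentration reducing viability by 50% versus inhibitor-free control.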
For the compound `NC(=O)c1sc(N)nc1-c1cccc(C(=O)c2ccccc2)c1`, the CC50 is > 312 µM.

Turning to `N#CCC(=O)c1cccc(Cl)c1`, the CC50 was > 312 µM.

`N#CCC(=O)Cc1cccc(I)c1` showed a CC50 of 247 µM.

With `CCOP(=O)(OCC)Oc1cccc(C(=O)CC#N)c1`, the CC50 is > 312 µM.

`N#CCC(=O)c1cccc(-c2ccccc2)c1` yielded a 50% cytotoxic concentration (CC50) of 233 µM.

On to `NC(=O)c1sc(N)nc1-c1cccc(Cl)c1`, for which the CC50 was > 312 µM.

In the case of `N#CCC(=O)c1cccc(C(=O)c2ccccc2)c1`, the half-maximal cytotoxic concentration (CC50) amounted to 251 µM.

Turning to `NC(=O)c1[nH]cnc1-c1cccc(Cl)c1`, the CC50 was > 312 µM.

As to `NC(=O)c1sc(N)nc1-c1ccccc1`, the CC50 was > 312 µM.

As for `NC(=O)c1scnc1-c1cccc(C(=O)c2ccccc2)c1`, the cytotoxic concentration (CC50) was > 312 µM.

Compound `NC(=O)c1[nH]cnc1-c1ccc(Cl)c(Br)c1` had a CC50 of 213 µM.

Consider `NC(=O)CC(=O)c1cccc(I)c1`, for which the half-maximal cytotoxic concentration (CC50) is > 312 µM.

In turn, `NC(=O)c1sc(N)nc1-c1cccc(-c2ccccc2)c1` registered a half-maximal cytotoxic concentration (CC50) of 244 µM.

Another data set concerns the target T1, Human immunodeficiency virus type 1 reverse transcriptase. The experiment in a line: Inhibition of HIV1 wild type p66/p51 reverse transcriptase.
Details: not given
In a few lines:
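BH-10-derived p66/p51 RT, C-terminal His6 on p66, expressed in bacteria, Ni-NTA then cation exchange purified. Substrate mix: 50 µg/mL poly(rA)·oligo(dT)12-18, 50 µM dTTP, [3H]dTTP; 30 min 37 °C.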
The compound `N#CCC(=O)Cc1cccc(I)c1` came in with an IC50 of 3.5 µM. In other words, the single-digit micromolar range.

The compound `NC(=O)c1[nH]cnc1-c1ccc(Cl)c(Br)c1` registered a half-maximal inhibitory concentration (IC50) of 9.9 µM. Compared with the last compound, the IC50 is about 2.8-fold higher.

Target in the next data set: not listed separately
The experiment in a line: Inhibition of drug-resistant reverse transcriptase […] mutant. More on the design: species or system Human immunodeficiency virus 1.
Details: not given
`N#CCC(=O)Cc1cccc(I)c1`: the half-maximal inhibitory concentration (IC50) is 9.9 µM.

As for `NC(=O)c1[nH]cnc1-c1ccc(Cl)c(Br)c1`, the IC50 was 26.4 µM.

Target in a further data set: not listed separately
The experiment in a line: Inhibition of drug-resistant reverse transcriptase L100I-K103 mutant. More on the design: species or system Human immunodeficiency virus 1.
Details: not given
In a few lines:
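p66/p66 homodimer HIV-1 RT double mutant (His-tagged, E. coli-expressed, Ni-NTA purified). DNA polymerase activity: [3H]dTTP incorporation into poly(rA)n·oligo(dT)12-18. DMSO serial dilutions of inhibitor plus 14 ng RT in Tris-HCl pH 7.5/KCl/MgCl2, 10 min on ice, then substrate added, 30 min at 37 °C, scintillation counting. IC50 from a four-parameter logistic fit, from at least two experiments.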
Compound `N#CCC(=O)Cc1cccc(I)c1` yielded an IC50 of 9.4 µM.

In turn, `NC(=O)c1[nH]cnc1-c1ccc(Cl)c(Br)c1` displayed an IC50 of 19.8 µM.
